Screening results from PubChem.
Only some compounds are listed: those with a hit (about 1.6% of all), similar ones and a draw of the others.
ARFGAP1 inhibitor = rat ARFGAP1 inhibition; Q62848; AID 651572; inhibition, % at 16.5 µM; Arfgap1-stimulated ARF1 GTP hydrolysis, GDP FP detection; 0.26% of 360,000 active;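 active = inhibition above a per-plate limit, mean inhibition of low control wells plus 3 SD, cut at about 25% in these data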
Target sequence (Q62848 1-136 limits assumed): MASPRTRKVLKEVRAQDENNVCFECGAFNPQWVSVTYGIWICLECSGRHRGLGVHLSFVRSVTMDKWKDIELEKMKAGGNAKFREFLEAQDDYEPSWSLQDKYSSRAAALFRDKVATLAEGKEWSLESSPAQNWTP
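System: truncated rat Arfgap1 GAP domain / Medium: HEPES-based buffer, pH 7.5 / Also added: N-terminally truncated human ARF1-GTP substrate / Incubation: enzyme reaction 120 min at 25 °C after 20 min preincubation / Measured by: FP of antibody-bound GDP Alexa 633 tracer, ex 620/em 688 nm / Replicates: singlicate, each compound tested once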
Cardio protect = protects H9c2 cardiomyocytes from peroxide injury; protection from H2O2 cell death, % at 20 µM; 0.63% of 360,000 active; H2O2 injury protection, ATPLite, 2 h; AID 588492;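 active = compounds giving at least 50% protection of heart cells from peroxide-induced death in the single-dose screen, raw or plate-pattern-corrected value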
ASAP1 GAP inh = ASAP1 ArfGAP inhibition. Q9ULH1. inhibition, % at 16.5 µM. ASAP1-stimulated ARF1 GTP hydrolysis, GDP FP detection. 0.19% of 360,000 active; in the data active = inhibition above about 25%
Target sequence (Q9ULH1 325-724 limits assumed): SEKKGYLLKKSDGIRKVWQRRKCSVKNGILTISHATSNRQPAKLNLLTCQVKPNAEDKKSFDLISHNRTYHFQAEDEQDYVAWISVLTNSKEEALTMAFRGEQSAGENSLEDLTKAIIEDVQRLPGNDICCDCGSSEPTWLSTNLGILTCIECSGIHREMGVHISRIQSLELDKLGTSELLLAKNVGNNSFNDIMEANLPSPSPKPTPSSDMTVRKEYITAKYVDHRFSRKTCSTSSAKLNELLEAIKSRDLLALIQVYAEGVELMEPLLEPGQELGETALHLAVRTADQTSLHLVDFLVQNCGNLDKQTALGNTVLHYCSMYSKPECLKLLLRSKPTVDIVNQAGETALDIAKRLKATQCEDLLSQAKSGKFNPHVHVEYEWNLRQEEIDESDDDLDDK
Neddyl block = cullin neddylation inhibition | TR-FRET cullin neddylation, biochemical | inhibition, % at 25 µM | 0.58% of 360,000 active | P61081+Q13564; in the data active = inhibition above about 36%
Neddyl conf = confirmation of human cullin neddylation inhibitors | shares compounds with Neddyl block | TR-FRET cullin neddylation biochemical assay | calls only at 25 µM | 13% of 1,800 active | AID 652217; in the data active = inhibition above about 40%;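 also: neddylation substrate is the cullin 1 ring ligase complex with SKP2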
Hits are given with their value; n = inactive; x = not tested or not shown; + = active, no number.

SMILES | ARFGAP1 inhibitor | Cardio protect | ASAP1 GAP inh | Neddyl block | Neddyl conf
C#CCn1c(=NC(=O)c2sc3ccccc3c2Cl)sc2cc(S(N)(=O)=O)ccc21 | 82 | n | n | n | x
Cc1c(COC(=O)NC(C)C)c(COC(=O)NC(C)C)c2n1CS(=O)(=O)C2 | n | x | n | x | x
CC1CCN(c2ccccc2NC(=O)c2cc3ccccc3o2)CC1 | n | n | n | 37.4 | n
CN1CCc2c(sc3c2C(=O)NC(c2ccccn2)N3)C1 (stereo not drawn) | n | n | n | 48 | x
Cc1cccc(S(=O)(=O)C(C#N)c2nc3ccccc3nc2N2CC(C)OC(C)C2)c1 (stereo not drawn) | n | n | n | 46.2 | n
COc1ccc(/C=C2\CCn3c2nc2cc(C(=O)O)ccc2c3=O)cc1OC | n | n | n | n | x
COc1cccc(-c2cnc3c(NC=O)cc(-c4ccccc4)cn23)c1 | n | n | n | n | x
Cc1ccc2cc3cc(C(=O)NCc4ccco4)oc3nc2c1 | n | n | n | 44 | n
COC(=O)c1ccccc1S(=O)(=O)N(Cc1ccco1)Cc1cc2cc(OC)ccc2[nH]c1=O | n | 59 | n | n | x
Cc1cc(=O)oc2cc(OCC(O)Cn3ccnc3)ccc12 (stereo not drawn) | n | n | n | 40.5 | n
CN(CC1CCCO1)S(=O)(=O)c1ccc(C(=O)Nc2ccccc2F)cc1 (stereo not drawn) | n | n | n | n | x
NC(=O)c1cc2ccccc2o/c1=N/NC(=O)c1cccs1 | n | n | n | n | x
O=C(COC(=O)c1ccc([N+](=O)[O-])o1)Nc1cccc(S(=O)(=O)N2CCOCC2)c1 | n | n | n | n | x
Cc1ccccc1C(=O)N1CCC[C@@H]1C(=O)N1CCC[C@H]1C(=O)NCc1ccccc1 | n | x | n | x | x
CCn1c(=O)c(C(=O)NCc2ccccc2)c(O)c2ccccc21 | n | n | n | n | x
CC(C)c1ccc(/C=C/C(=O)NC(=S)Nc2ccc(CN3CCOCC3)cc2)cc1 | n | n | n | 40.2 | n
O=C1CCC(=O)c2ccc3c4c(ccc1c24)CC3 | n | n | n | 49 | x
COc1ccc(-c2nc3c(c(SCC(=O)N4CCOCC4)n2)Cc2c(CO)cnc(C)c2O3)cc1 | n | 77 | n | n | x
O=C(NCc1ccco1)c1cccn2c(=O)c3sccc3nc12 | n | n | n | 54.8 | x
CC(C)(C)C(=O)c1c(N)[nH]c(C(=O)c2ccccc2)c1-c1ccccc1 | n | x | n | x | x
COC(=O)[C@]12C[C@H](CC(=O)N3CCCC3)C(=O)N(Cc3ccc4c(c3)OCO4)C1=C[C@H](COCc1ccccc1)O[C@@H]2C | n | x | n | x | x
CC(=O)c1cccc(OCC(=O)c2cc(C)n(-c3cc(C)on3)c2C)c1 | n | n | n | n | x
CCOc1ccc2[nH]c(=O)c(CN(Cc3cccs3)C(CC)c3nnnn3C(C)(C)CC)cc2c1 (stereo not drawn) | n | 67 | n | 45 | n
O=C(NC1CCCC1)c1cc2nc(-c3ccco3)cc(C(F)(F)F)n2n1 | n | n | n | 55.4 | n
COc1ccc2oc(=O)c(-c3nc4ccccc4o3)cc2c1 | n | n | n | 48.6 | +
SMILES | ARFGAP1 inhibitor | Cardio protect | ASAP1 GAP inh | Neddyl block | Neddyl conf
COc1ccc(CNC(=O)CSc2cccc3cccnc23)cc1 | n | n | n | 43.4 | n
CCCCN(CC)CCCNC(=O)c1cc2c(=O)n(C)c3ccccc3c2n1C | n | n | n | 43 | n
CCOC(=O)CSc1nnc(Cc2ccc(OC)cc2)n1-c1ccccc1 | n | n | n | n | x
Nc1ccn([C@@H]2O[C@H](C(=O)N[C@H](Cc3ccccc3)C(=O)N3CCN(C(=O)N4CCOCC4)CC3)[C@@H](O)[C@H]2O)c(=O)n1 | n | x | n | x | x
Cc1ccc(NC(=S)Nc2ccc(F)cc2)cc1C | n | n | n | n | x
CC(C)Sc1nnc(-c2ccc(S(=O)(=O)N3CCOCC3)cc2)n1C | n | n | n | 43.7 | n
CCOc1ccc2[nH]c(=O)c(CN(Cc3ccco3)C(CC)c3nnnn3Cc3ccccc3)cc2c1 (stereo not drawn) | n | 86 | n | 41 | n
CCCCOc1ccc(S(=O)(=O)N2CCN(c3ccc(N4CCN(CC)CC4)nn3)CC2)cc1 | n | n | n | 46 | n
CCCCc1c(-c2ccccc2OC)ncn1Cc1c(F)cccc1F | n | x | n | x | x
Cc1cc(=O)oc2cc(OCC(=O)N3CCCC3)ccc12 | n | n | n | 48.3 | n
COc1cc(OC)cc(C(=O)Nc2ccc(-c3nc4ccccc4o3)cc2)c1 | n | 120 | n | x | x
COc1cccc(/C=N/NC(=O)Cn2ccnc2C)c1 | n | n | n | n | x
O=C(N[C@H](C(=O)N1CCC[C@H]1C(=O)NC1CCCC1)c1ccccc1)c1ccc(Cl)cc1Cl | n | x | n | x | x
COc1cc(-c2cnc3c(NC=O)cc(-c4ccccc4)cn23)cc(OC)c1OC | n | n | n | n | x
OC(c1ccccc1)(c1ccccc1)C1CCN(CCCOc2ccc(-c3cncnc3)cc2)CC1 | n | x | n | x | x
CC(=O)Nc1ccc(NC(=O)c2cc(-c3ccc(C)cc3O)n[nH]2)cc1 | n | n | n | 78 | +
COc1ccccc1C(=O)Nc1ccc2c(c1)nc1n2CCN(Cc2ccccc2)C1 | n | n | n | 54 | n
O=S(=O)(c1ccc(C(F)(F)F)cc1)N1CCCc2nc(-c3ccccc3)ccc21 | n | x | n | x | x
C=CCNc1ncnc2c1cnn2-c1ccc(OC)cc1 | n | n | n | 46 | n
Cc1ccc2[nH]c(=O)c(CN(CCCN3CCOCC3)C(=O)Nc3ccc(Cl)cc3)cc2c1 | n | 50.2 | n | n | x
CC(=O)Oc1ccc2nc(/C=C/c3ccccc3)oc(=O)c2c1 | n | n | n | 45 | n
COc1ccccc1Cc1c(-c2ccc(F)cc2)nc2c3ccccc3ccn12 | n | x | n | x | x
COC(=O)C1C(O)=C(C(C)=Nc2cccc3ccccc23)C(=O)CC1(C)C (stereo not drawn) | n | n | n | 45.2 | n
CCCCOc1ccc(S(=O)(=O)N2CCCCC2)cc1 | n | n | n | n | x
O=C(N[C@H](C(=O)N1CCC[C@H]1C(=O)NC1CCCC1)C1CCCCC1)c1ccccc1 | n | x | n | x | x
SMILES | ARFGAP1 inhibitor | Cardio protect | ASAP1 GAP inh | Neddyl block | Neddyl conf
CC(C)c1ccc(CC(=O)N2CCC2(C)C(=O)Nc2ccc3c(c2)OCCO3)cc1 (stereo not drawn) | n | n | n | n | x
CC1=CC(c2ccc(Cl)cc2)n2ncnc2N1 (stereo not drawn) | n | n | n | 39 | n
CCCCCCCCN1C(=O)[C@@H](CC(=O)NCc2cccs2)C[C@@]2(C(=O)OC)C1=C[C@H](C1CCCC1)O[C@@H]2C | n | x | n | x | x
CN(CC(=O)Nc1ccccc1Cl)C(=O)COC(=O)c1ccc(C(F)(F)F)cc1 | n | n | n | n | x
COc1ccccc1Nc1ncc(C(=O)N2CCC(C(N)=O)CC2)c2ccccc12 | n | n | n | n | x
COC(=O)CNC(=O)c1cn(CC(C)C)c(=O)c2cc(OC)c(OC)cc12 | n | n | n | n | x
